{"data": "Assay results gathered from unrelated publications", "target": "Serine/threonine-protein kinase DCLK2 (DCLK2, Homo sapiens, UniProt Q8N568)", "Residues used in one study (Q8N568 1-766)": "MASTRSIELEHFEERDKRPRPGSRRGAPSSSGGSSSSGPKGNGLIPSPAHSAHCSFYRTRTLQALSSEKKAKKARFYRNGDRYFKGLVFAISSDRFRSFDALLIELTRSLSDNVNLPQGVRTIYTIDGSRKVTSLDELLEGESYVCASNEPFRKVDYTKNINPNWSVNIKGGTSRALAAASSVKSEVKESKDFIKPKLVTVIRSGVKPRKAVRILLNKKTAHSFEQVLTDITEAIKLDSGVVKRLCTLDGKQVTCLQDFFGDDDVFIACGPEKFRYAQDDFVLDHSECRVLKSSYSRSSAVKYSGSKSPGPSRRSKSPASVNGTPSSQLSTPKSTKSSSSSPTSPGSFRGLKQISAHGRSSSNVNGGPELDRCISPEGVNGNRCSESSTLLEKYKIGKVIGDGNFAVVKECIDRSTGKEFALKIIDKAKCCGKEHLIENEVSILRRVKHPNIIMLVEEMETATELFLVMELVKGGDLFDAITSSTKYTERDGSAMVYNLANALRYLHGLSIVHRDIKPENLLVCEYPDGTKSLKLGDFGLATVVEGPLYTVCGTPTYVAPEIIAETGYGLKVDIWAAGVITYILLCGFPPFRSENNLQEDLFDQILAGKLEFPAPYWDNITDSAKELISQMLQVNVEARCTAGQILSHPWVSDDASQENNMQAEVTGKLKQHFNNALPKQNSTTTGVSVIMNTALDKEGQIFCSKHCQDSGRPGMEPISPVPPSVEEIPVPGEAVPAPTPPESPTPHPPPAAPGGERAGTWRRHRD", "note": "Compare with care: the assays were run in different laboratories."}
{"SMILES": "O=c1[nH]c2ccccc2n1C1CCN(Cc2ccc(-c3[nH]c4cc5ncnc5cc4nc3-c3ccccc3)cc2)CC1", "assay": "cell-free assay", "setting": "0.5 µM", "measurement": "remaining signal", "value": "107%"}
{"SMILES": "Cn1cc(-c2cccc(N3CCc4c(sc5c4CC(C)(C)C5)C3=O)c2CO)cc(Nc2ccncn2)c1=O", "assay": "enzyme activity, inhibitor", "setting": "1 µM", "measurement": "inhibition", "value": "3%"}
{"SMILES": "N#CC1(c2ccccn2)CCN(Cc2cc(C(=O)O)c(=O)n3ccccc23)CC1", "assay": "cell-free assay, competition with immobilised ligand", "setting": "1 µM", "measurement": "remaining binding", "value": "100%"}
{"SMILES": "Nc1ncc(-c2nc(N3CCOCC3)nc(N3CCOCC3)n2)c(C(F)F)n1", "assay": "binding, competition with immobilised ligand", "setting": "10 µM", "measurement": "remaining binding", "value": "86%"}
{"SMILES": "Cc1nn(C)cc1-c1nc2c(N3CCN(Cc4ccc(Cl)cc4)CC3)c(Cl)cnc2[nH]1", "assay": "binding, competition with immobilised ligand", "setting": "1 µM", "measurement": "remaining binding", "value": "100%"}
{"SMILES": "COc1ncccc1-c1cnn2ccc(N3CCN(C(=O)OC(C)C)CC3)nc12", "assay": "binding, competition with immobilised ligand", "setting": "1 µM", "measurement": "remaining binding", "value": "100%"}
{"SMILES": "CC(C)(C)c1cc(C=C(C#N)C#N)cc(Br)c1O", "assay": "enzyme activity, inhibitor", "setting": "0.5 µM", "measurement": "remaining activity", "value": "109%"}
{"SMILES": "Cn1cc(-c2cc(F)cc(N3CCn4c(cc5c4CCCC5)C3=O)c2CO)cc(Nc2ccc(N3CCN(C4COC4)CC3)cn2)c1=O", "assay": "enzyme activity, inhibitor", "setting": "0.1 µM", "measurement": "inhibition", "value": "10%"}
{"SMILES": "Cn1cncc1[C@@](O)(COc1ccc(C#N)cc1-c1ccc(OC(F)(F)F)cc1)c1ccc(C#N)cc1", "assay": "cell-free assay, competition with immobilised ligand", "setting": "1 µM", "measurement": "remaining binding", "value": "100%"}
{"SMILES": "COc1cc(Nc2ncc(F)c(Nc3ccc4c(n3)NC(=O)C(C)(C)O4)n2)cc(OC)c1OC", "assay": "binding, competition with immobilised ligand", "setting": "10 µM", "measurement": "inhibition", "value": "36%"}
